In ChEMBL document CHEMBL1133766, “Enkephalin glycopeptide analogues produce analgesia with reduced dependence liability” (J Med Chem, 2000):

How the values were obtained:
[1] = species on record: Mus musculus; assay: (§1) Opioid receptor activity was evaluated using mouse vas deferens (MVD) assay; format: functional, organism-based
[2] = target: Delta-type opioid receptor (Homo sapiens, UniProt P41143); assay: Binding affinity towards Opioid receptor delta 1 was evaluated
[3] = target: Mu-type opioid receptor (Homo sapiens, UniProt P35372); assay: Binding affinity towards Opioid receptor mu 1 was evaluated
[4] = (§2) Opioid receptor activity was evaluated using guinea pig ileum (GPI) assay; format: functional, tissue-based; details: Cavia porcellus
[5] = as §2; format: tissue-based; details: Cavia porcellus
[6] = target: Opioid receptor (Mus musculus, UniProt P42866+P32300+P33534); assay: as §1; format: tissue-based
[7] = system: Rattus norvegicus; assay: Amount of the drug required to produce 50% antinociception when administered subcutaneously; value ranges from 4.9-10.00; format: functional
Procedure, shortened: (§3)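 55 °C tail-flick test after a single injection by the route named in the line, with graded doses giving a dose-response. % antinociception = 100 × [test latency − control latency]/[15 − control latency]. A50 is the amount of drug giving 50% antinociception, derived from the dose-response curve.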

[8] = system: Rattus norvegicus; assay: Amount of the drug required to produce 50% antinociception when administered intracerebroventricularly; value ranges from 0.01-0.04; format: functional; procedure, shortened: as §3
[9] = system: Rattus norvegicus; assay: Amount of the drug required to produce 50% antinociception when administered intraperitoneally; value ranges from 21.2-55.5; format: functional; procedure, shortened: as §3
[10] = system: Rattus norvegicus; assay: Amount of the drug required to produce 50% antinociception when administered intravenously; value ranges from 8.5-15.2; format: functional; procedure, shortened: as §3
[11] = system: Rattus norvegicus; assay: Amount of the drug required to produce 50% antinociception when administered intracerebroventricularly; value ranges from 1.8-4.2; format: functional; procedure, shortened: as §3
[12] = system: Rattus norvegicus; assay: Amount of the drug required to produce 50% antinociception when administered intraperitoneally; value ranges from 11.8-18.0; format: functional; procedure, shortened: as §3
[13] = system: Rattus norvegicus; assay: Amount of the drug required to produce 50% antinociception when administered intravenously; value ranges from 4.9-7.9; format: functional; procedure, shortened: as §3
[14] = system: Rattus norvegicus; assay: Amount of the drug required to produce 50% antinociception when administered subcutaneously; value ranges from 10.2-17.0; format: functional; procedure, shortened: as §3
[15] = system: Rattus norvegicus; assay: Amount of the drug required to produce 50% antinociception when administered subcutaneously; value ranges from 15.9-26.0; format: functional; procedure, shortened: as §3
[16] = system: Rattus norvegicus; assay: Amount of the drug required to produce 50% antinociception when administered intracerebroventricularly; value ranges from 0.05-0.09; format: functional; procedure, shortened: as §3
[17] = system: Rattus norvegicus; assay: Amount of the drug required to produce 50% antinociception when administered intraperitoneally; value ranges from 124.0-151.8; format: functional; procedure, shortened: as §3
[18] = system: Rattus norvegicus; assay: Amount of the drug required to produce 50% antinociception when administered intravenously; value ranges from 35.4-60.7; format: functional; procedure, shortened: as §3

Chain of Mu-type opioid receptor (P35372 whole entry): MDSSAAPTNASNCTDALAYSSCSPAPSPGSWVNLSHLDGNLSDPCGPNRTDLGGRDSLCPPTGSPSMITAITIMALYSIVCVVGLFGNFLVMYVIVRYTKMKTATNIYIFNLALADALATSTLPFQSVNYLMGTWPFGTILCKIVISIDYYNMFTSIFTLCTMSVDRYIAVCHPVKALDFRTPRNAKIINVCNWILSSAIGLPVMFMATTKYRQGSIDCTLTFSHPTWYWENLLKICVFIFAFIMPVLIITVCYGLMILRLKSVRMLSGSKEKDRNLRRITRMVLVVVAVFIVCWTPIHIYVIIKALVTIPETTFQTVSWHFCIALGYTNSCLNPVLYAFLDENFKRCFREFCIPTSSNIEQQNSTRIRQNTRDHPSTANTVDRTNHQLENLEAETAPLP
Chain of Delta-type opioid receptor (P41143 whole entry): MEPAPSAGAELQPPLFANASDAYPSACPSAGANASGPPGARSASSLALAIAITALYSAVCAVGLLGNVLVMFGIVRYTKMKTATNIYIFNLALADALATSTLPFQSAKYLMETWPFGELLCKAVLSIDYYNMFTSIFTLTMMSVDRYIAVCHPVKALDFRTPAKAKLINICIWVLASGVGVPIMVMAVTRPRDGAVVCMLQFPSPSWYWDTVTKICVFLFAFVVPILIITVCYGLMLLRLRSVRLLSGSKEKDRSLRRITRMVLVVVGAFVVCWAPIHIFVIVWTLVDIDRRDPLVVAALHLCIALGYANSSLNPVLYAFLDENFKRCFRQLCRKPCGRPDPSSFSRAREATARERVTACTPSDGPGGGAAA

`CC(C)C[C@H](NC(=O)[C@H](Cc1ccccc1)NC(=O)CNC(=O)[C@H](NC(=O)[C@@H](N)Cc1ccc(O)cc1)[C@H](C)O)C(=O)N[C@@H](CO[C@H]1O[C@@H](CO)[C@H](O)[C@@H](O)[C@H]1O)C(N)=O` [listing 1 of 2 here] gave an IC50 [1] of 1.6 nM, an IC50 [2] of 3.4 nM and an IC50 [3] of 8.2 nM. For the same molecule, the IC50 [4] was 33.8 nM.
`CC(C)C[C@H](NC(=O)[C@H](Cc1ccccc1)NC(=O)CNC(=O)[C@H](NC(=O)[C@@H](N)Cc1ccc(O)cc1)[C@H](C)O)C(=O)N[C@@H](CO)C(N)=O` [listing 1 of 2 here] showed an IC50 [5] of 25 nM, an IC50 [6] of 2.7 nM and an IC50 [2] of 2.4 nM. The IC50 [3] was 4 nM.
`CC(C)C[C@H](NC(=O)[C@H](Cc1ccccc1)NC(=O)CNC(=O)[C@H](NC(=O)[C@@H](N)Cc1ccc(O)cc1)[C@H](C)O)C(=O)N[C@@H](CO[C@H]1O[C@@H](CO)[C@H](O)[C@@H](O)[C@H]1O)C(N)=O` [listing 2 of 2 here] gave an A50 [7] of 7.2 mM/kg, an A50 [8] of 0.02 nM and an A50 [9] of 34.3 mM/kg. For the same molecule, the A50 [10] was 11.4 mM/kg.
Molecule `CN1CC[C@]23c4c5ccc(O)c4O[C@H]2[C@@H](O)C=C[C@H]3[C@H]1C5` [MORPHINE] has an A50 [11] of 2.7 nM, an A50 [12] of 14.6 mM/kg and an A50 [13] of 6.3 mM/kg. It also gave an A50 [14] of 13.2 mM/kg.
Molecule `CC(C)C[C@H](NC(=O)[C@H](Cc1ccccc1)NC(=O)CNC(=O)[C@H](NC(=O)[C@@H](N)Cc1ccc(O)cc1)[C@H](C)O)C(=O)N[C@@H](CO)C(N)=O` [listing 2 of 2 here] has an A50 [15] of 20.3 mM/kg, an A50 [16] of 0.07 nM and an A50 [17] of 137.2 mM/kg. It also gave an A50 [18] of 46.4 mM/kg.
